A word on the inhibition: it is the percentage by which the read-out fell short of the control. The term IC50 denotes the midpoint of a concentration-inhibition curve.

The text below walks through data of ChEMBL document CHEMBL4316585, “On the role of synthesized hydroxylated chalcones as dual functional amyloid-β aggregation and ferroptosis inhibitors for potential treatment of Alzheimer's disease” (Eur J Med Chem, 2019).

The source made the active and inactive calls. The rule behind the calls is not given here.

In data set [1] the target is Amyloid-beta precursor protein (Homo sapiens) (UniProt P05067). Nature of the data set: Inhibition of HFIP-pretreated amyloid beta (1 to 42 residues) (unknown origin) self aggregation at 25 uM after 7 days by ThT-based fluorometric method relative to control. The method in brief: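 Aβ1-42 (25 μM) incubated with or without inhibitor (25 μM, 1:1) in 10 mM phosphate buffer pH 7.4 with 100 mM NaCl at 37 °C for 7 days. Inhibitor-only blanks included. Samples diluted in 50 mM glycine-NaOH pH 8.0 containing 5 μM ThT, fluorescence read at ex 440/em 485 nm. % inhibition = (1−IFi/IFc)×100 after background subtraction, triplicate.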
Chain of Amyloid-beta precursor protein (Homo sapiens) (P05067 whole entry, the tested form may be a part): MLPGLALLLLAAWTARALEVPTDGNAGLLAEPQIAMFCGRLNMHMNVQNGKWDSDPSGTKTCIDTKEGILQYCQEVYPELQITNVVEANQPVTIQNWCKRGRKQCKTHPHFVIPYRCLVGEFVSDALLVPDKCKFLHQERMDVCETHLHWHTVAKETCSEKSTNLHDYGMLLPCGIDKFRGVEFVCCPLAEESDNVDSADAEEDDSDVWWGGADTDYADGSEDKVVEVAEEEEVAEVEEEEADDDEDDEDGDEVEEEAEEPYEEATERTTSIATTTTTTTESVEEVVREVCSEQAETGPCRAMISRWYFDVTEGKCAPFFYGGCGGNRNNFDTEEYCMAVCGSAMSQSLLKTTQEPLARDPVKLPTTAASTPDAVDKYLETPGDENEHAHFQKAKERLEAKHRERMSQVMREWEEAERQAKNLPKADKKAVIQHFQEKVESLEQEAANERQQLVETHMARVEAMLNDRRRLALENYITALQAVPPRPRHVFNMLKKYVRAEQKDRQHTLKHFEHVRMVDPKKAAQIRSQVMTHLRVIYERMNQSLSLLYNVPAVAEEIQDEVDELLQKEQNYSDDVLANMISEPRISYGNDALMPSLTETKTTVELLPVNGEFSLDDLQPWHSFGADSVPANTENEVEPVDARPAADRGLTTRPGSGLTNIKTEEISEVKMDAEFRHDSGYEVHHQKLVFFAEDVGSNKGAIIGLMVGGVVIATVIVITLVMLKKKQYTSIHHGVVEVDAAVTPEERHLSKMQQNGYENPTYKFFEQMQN

The nature of data set [2]: (§1) Neurotoxicity against human SH-SY5Y cells assessed as cell viability at 10 to 40 uM after 24 hrs […] relative to control. Type of data set: toxicity, cell-based. Particulars: SH-SY5Y cells, read-out: Activity.
In data set [3] the test system is SH-SY5Y. Nature of the data set: Neuroprotective activity against amyloid beta (1 to 42)-induced neurodegeneration in human SH-SY5Y cells assessed as cell viability at 10 uM preincubated for 4 hrs followed by amyloid beta (1 to 42) addition and measured after 48 hrs by MTS assay (reference value: 60.4%). It counts as functional. Particulars: for viability at 10 µM: read-out: Activity.

Data set [4] has as its system HEK293. Briefly: Inhibition of (1S,3R)-RSL3-induced ferroptosis in HEK293 cells preincubated for 4 hrs followed by erastin stimulation and measured at next day by MTS assay. Type of data set: functional, cell-based, Homo sapiens. In short, it runs like this:
(§2)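 HEK-293 cells grown in DMEM with 10 % FBS, 1 % pen/strep and 1 mM sodium pyruvate, 37 °C, 5 % CO2. Seeded 5000/well for 24 h. Compounds at a range of concentrations added 4 h before ferroptosis induction with (1S,3R)-RSL3 (500 nM) or erastin (10 μM). MTS viability read 24 h after induction, normalized to vehicle. IC50 taken as the mean of ≥3 experiments.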

In data set [5] the test system is HEK293. Briefly: Inhibition of erastin-induced ferroptosis in HEK293 cells preincubated for 4 hrs followed by erastin stimulation and measured at next day by MTS assay. It counts as functional, cell-based, Homo sapiens. The method in brief:
as §2
In general terms: Tetrazolium assays rely on reduction of a dye to a coloured formazan, in cell work by metabolically active cells.

Data set [6] deals with SH-SY5Y. Nature of the data set: Neuroprotective activity against amyloid beta (1 to 42)-induced neurodegeneration in human SH-SY5Y cells assessed as cell viability at 0.5 uM preincubated for 4 hrs followed by amyloid beta (1 to 42) addition and measured after 48 hrs by MTS assay (reference value: 55.1%). It counts as functional. Particulars: read-out: Activity.
For data set [7], the system named is SH-SY5Y. Nature of the data set: Neuroprotective activity against amyloid beta (1 to 42)-induced neurodegeneration in human SH-SY5Y cells assessed as cell viability at 1 uM preincubated for 4 hrs followed by amyloid beta (1 to 42) addition and measured after 48 hrs by MTS assay (reference value: 55.1%). Type of data set: functional. Particulars: read-out: Activity.

For data set [8], the system named is SH-SY5Y. The description is as §1. It counts as toxicity, cell-based. Particulars: sh-sy5y, 24 h, 40 µM.
In data set [9] the test system is SH-SY5Y. Nature of the data set: Inhibition of RSL3-induced lipid peroxidation in human SH-SY5Y cells at 10 uM incubated for 24 hrs by BODIPY-C11'581/591 probe-based flow cytometric analysis. It counts as functional, cell-based. The method in brief: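 SH-SY5Y seeded 2×10^4/well and adhered 24 h, then given compound plus RSL3 (500 nM) for 24 h. Stained with BODIPY-C11 581/591 (1 μM) for 30 min at 37 °C in the dark. Flow cytometry at ex 488, em 525±25 nm, 10,000 events. Controls: untreated (negative), DEM 1 mM, and RSL3 alone.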
For orientation: Flow cytometry measures light scatter and fluorescence of single cells or particles in a stream.

The subject of data set [10] is HEK293. Briefly: Inhibition of (1S,3R)-RSL3-induced ferroptosis in HEK293 cells preincubated for 4 hrs followed by (1S,3R)-RSL3 stimulation and measured at next day by MTS assay. Particulars: Homo sapiens.
Data set [11] deals with SH-SY5Y. Briefly: Neuroprotective activity against amyloid beta (1 to 42)-induced neurodegeneration in human SH-SY5Y cells assessed as increase in cell viability at 1 uM preincubated for 4 hrs followed by amyloid beta (1 to 42) addition after 48 hrs by micrograph method. It counts as functional, cell-based. The method in brief: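 SH-SY5Y cells pretreated with compound (1 μM), then exposed to Aβ1-42 (10 μM) for 48 h. Cell morphology and clumping assessed by light micrographs against vehicle and Aβ-alone cells.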

The test system of data set [12] is SH-SY5Y. Briefly: Inhibition of amyloid beta (1 to 42)-induced lipid peroxidation in human SH-SY5Y cells at 10 uM incubated for 48 hrs by BODIPY-C11'581/591 probe-based flow cytometric analysis. Type of data set: functional, cell-based. In short, it runs like this: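 SH-SY5Y seeded 2×10^4/well and adhered 24 h, then given compound with Aβ1-42 for 48 h. Stained with BODIPY-C11 581/591 (1 μM) for 30 min at 37 °C in the dark. Flow cytometry at ex 488, em 525±25 nm, 10,000 events. Untreated, DEM (1 mM) and Aβ-alone controls.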

Where [13] appears, read: Homo sapiens, HEK293, read-out: IC50.

Consider `Cc1cccc(/C=C/C(=O)c2cccc(O)c2)c1`, for which the inhibition entry in [1] is “inactive”. In data set [2], the viability at 24 h, up to 40 µM was in the range of 73.6 to 77.4%.

In the case of `COc1cc(/C=C/C(=O)CC(=O)/C=C/c2ccc(O)c(OC)c2)ccc1O` [CURCUMIN], in the data set with SH-SY5Y [3], the viability at 10 µM is 76%.

Consider `O=C(O[C@@H]1Cc2c(O)cc(O)cc2O[C@@H]1c1cc(O)c(O)c(O)c1)c1cc(O)c(O)c(O)c1` [EPIGALOCATECHIN GALLATE], for which the inhibition in data set [1] was 52.9%. Also, the viability at 10 µM in the data set on SH-SY5Y [3] stood at 92.5%. Further, the IC50 entry with HEK293 [4] and in the data set with HEK293 [5] (hek293) was “Not Active” throughout. Also, in the data set with SH-SY5Y [6], the viability at 0.5 µM was determined as 60.1%. Moreover, the viability at 1 µM with SH-SY5Y [7] came to 63%.

As to `Cc1cccc(/C=C/C(=O)c2cc(O)cc(O)c2)c1`, in [1], the inhibition was 27.2%. Moreover, the Activity result with SH-SY5Y [8] is listed as “Non-Toxic”. The result in the data set with SH-SY5Y [3] was Active.

With `COCOc1ccc(C(=O)/C=C/c2ccc(OC)cc2)c(O)c1OCOC`, the inhibition in data set [1] was 16.4%. Besides, in the data set with SH-SY5Y [8], the Activity result is “Non-Toxic”. For the same compound, the viability at 10 µM in the data set with SH-SY5Y [3] lay in the range of 72 to 84.9%.

In the case of `COc1ccc(/C=C/C(=O)c2ccc(O)c(O)c2O)cc1`, the inhibition in [1] lay in the range of 70.3 to 76.3%. The Activity result in the data set on SH-SY5Y [8] was “Non-Toxic”. Also, the inhibition result in the data set on SH-SY5Y [9] was “Active”. The IC50 is 1770 nM with HEK293 [10] and 3880 nM with HEK293 [5] (setting [13]). For the same compound, the viability at 10 µM in the data set on SH-SY5Y [3] fell in the range of 96.5 to 106%. Besides, the viability at 0.5 µM with SH-SY5Y [6] was in the range of 66.7 to 73.8%. Besides, the viability at 1 µM with SH-SY5Y [7] lay within 70.8 to 77.5%. In addition, in the data set on SH-SY5Y [11], the result was Active.

With `O=C(/C=C/c1cccc(Cl)c1)c1ccc(O)c(O)c1O`, the inhibition in data set [1] is 70.3 to 76.3%. Further, the Activity result with SH-SY5Y [8] was “Non-Toxic”. Besides, in the data set on SH-SY5Y [9], the inhibition entry was “Active”. Besides, the concentration for half-maximal inhibition (IC50) was found to be 860 nM with HEK293 [10] and 3150 nM in the data set with HEK293 [5] (setting [13]). The viability at 10 µM in the data set on SH-SY5Y [3] is 96.5 to 106%. The viability at 0.5 µM in the data set on SH-SY5Y [6] lay within 66.7 to 73.8%. The viability at 1 µM in the data set on SH-SY5Y [7] lay within 70.8 to 77.5%. For the same compound, the result in the data set with SH-SY5Y [11] was Active.

For `COc1ccc(/C=C/C(=O)c2cc(O)cc(O)c2)cc1`, the inhibition in data set [1] amounted to 19%. In addition, the Activity result in the data set on SH-SY5Y [8] was “Non-Toxic”. In addition, in the data set on SH-SY5Y [3], the outcome was Active.

Turning to `COc1ccc(/C=C/C(=O)c2cccc(O)c2)cc1OC`, the inhibition entry in data set [1] is “inactive”. The Activity entry with SH-SY5Y [8] is “Non-Toxic”.

For `Cc1cccc(/C=C/C(=O)c2ccc(O)c(O)c2O)c1`, in data set [1], the inhibition fell in the range of 70.3 to 76.3%. Moreover, in the data set with SH-SY5Y [8], the Activity result was “Non-Toxic”. Further, the inhibition result in the data set with SH-SY5Y [12] was “Active”. The figures for the IC50 with HEK293 [10] and in the data set with HEK293 [5] (setting [13]) were 450 nM and 3810 nM, respectively. Further, the viability at 10 µM with SH-SY5Y [3] is 96.5 to 106%. Also, in the data set with SH-SY5Y [6], the viability at 0.5 µM fell in the range of 66.7 to 73.8%. In the data set with SH-SY5Y [7], the viability at 1 µM was in the range of 70.8 to 77.5%. The outcome in the data set on SH-SY5Y [11] was Active.

`COCOc1ccc(C(=O)/C=C/c2cccc(C)c2)c(O)c1OCOC`: the inhibition in data set [1] turned out to be 16.4%. In the data set on SH-SY5Y [8], the Activity entry is “Non-Toxic”. For the same compound, in the data set with SH-SY5Y [3], the viability at 10 µM fell in the range of 72 to 84.9%.

As for `COCOc1ccc(C(=O)/C=C/c2cccc(Cl)c2)c(O)c1OCOC`, the inhibition in data set [1] is 16.4%. The Activity entry with SH-SY5Y [8] was “Non-Toxic”. The viability at 10 µM in the data set on SH-SY5Y [3] lay within 72 to 84.9%.
